The source of these data is ChEMBL document CHEMBL1138051, “Photodynamic therapy agent with a built-in apoptosis sensor for evaluating its own therapeutic outcome in situ” (2006).

Common to all, as to format: functional
The test system of assay [1] is HepG2. The experiment in a line: Viability of human HepG2 cells at 1 uM relative to control by MTT assay. The conditions noted are these: read-out: Survival. The essentials:
(§1)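 HepG2 cells seeded 50000/well in complete DMEM and grown overnight at 37 °C. They were then exposed for 20 h to drug in DMEM with 0.8% BSA and rinsed. Cells were kept in dark with no illumination, then incubated 24 h at 37 °C. MTT 0.5 mg/mL was given for 2 h and solubilised in 70% 2-propanol/0.1 M HCl, with A570 read. Viability is relative to untreated cells (100%), 3 wells/condition, 3-8 experiments, mean ± standard error.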

Assay [2] relates to HepG2. In words: Viability of human HepG2 cells in presence of 7.5 J/cm2 light at 30 uM relative to control by MTT assay. The conditions noted are these: HepG2, light or radiation study, read-out: Survival. The procedure, abridged: (§2)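 HepG2 cells were plated 50000/well, grown overnight, then loaded 20 h with drug in DMEM/0.8% BSA. After rinsing into complete DMEM they were irradiated with a 670 nm laser at 20 mW/cm2 fluence rate. They were then incubated 24 h at 37 °C, given MTT 0.5 mg/mL for 2 h, solubilised in acidified 2-propanol, and A570 was read. Viability is versus untreated cells (100%), 3 wells/condition, 3-8 experiments, mean ± standard error.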

For assay [3], the system named is HepG2. In words: Viability of human HepG2 cells at 15 uM relative to control by MTT assay. The note with it: read-out: Survival. The procedure, abridged:
as §1

The subject of assay [4] is HepG2. In words: Viability of human HepG2 cells in presence of 1 J/cm2 light at 1 uM relative to control by MTT assay. The note with it: HepG2, light or radiation study, read-out: Survival. The procedure, abridged: as §2
Assay [5] has as its system HepG2. In words: Viability of human HepG2 cells in presence of 1 J/cm2 light at 15 uM relative to control by MTT assay. The note with it: HepG2, light or radiation study, read-out: Survival. The essentials: as §2
The subject of assay [6] is HepG2. In words: Viability of human HepG2 cells in presence of 7.5 J/cm2 light at 15 uM relative to control by MTT assay. The note with it: HepG2, light or radiation study, read-out: Survival. The essentials:
as §2

The subject of assay [7] is HepG2. In words: Viability of human HepG2 cells at 5 uM relative to control by MTT assay. The note with it: read-out: Survival. The essentials: as §1
Assay [8] deals with HepG2. In words: Viability of human HepG2 cells in presence of 5 J/cm2 light at 30 uM relative to control by MTT assay. The note with it: HepG2, light or radiation study, read-out: Survival. The procedure, abridged:
as §2

Assay [9] concerns HepG2. The experiment in a line: Viability of human HepG2 cells in presence of 7.5 J/cm2 light at 5 uM relative to control by MTT assay. The note with it: HepG2, light or radiation study, read-out: Survival. The essentials:
as §2

For assay [10], the system named is HepG2. In words: Viability of human HepG2 cells in presence of 7.5 J/cm2 light at 1 uM relative to control by MTT assay. The conditions noted are these: HepG2, light or radiation study, read-out: Survival. The essentials: as §2
Assay [11] has as its system HepG2. In words: Viability of human HepG2 cells in presence of 5 J/cm2 light at 1 uM relative to control by MTT assay. The conditions noted are these: HepG2, light or radiation study, read-out: Survival. The essentials:
as §2

The subject of assay [12] is HepG2. The experiment in a line: Viability of human HepG2 cells in presence of 5 J/cm2 light at 15 uM relative to control by MTT assay. The note with it: HepG2, light or radiation study, read-out: Survival. The procedure, abridged: as §2
The subject of assay [13] is HepG2. The experiment in a line: Viability of human HepG2 cells in presence of 1 J/cm2 light at 5 uM relative to control by MTT assay. The conditions noted are these: HepG2, light or radiation study, read-out: Survival. The essentials: as §2
Assay [14] has as its system HepG2. In words: Viability of human HepG2 cells at 30 uM relative to control by MTT assay. The note with it: read-out: Survival. The essentials: as §1
The test system of assay [15] is HepG2. In words: Viability of human HepG2 cells in presence of 1 J/cm2 light at 30 uM relative to control by MTT assay. The conditions noted are these: HepG2, light or radiation study, read-out: Survival. The essentials: as §2
In assay [16] the test system is HepG2. The experiment in a line: Viability of human HepG2 cells in presence of 5 J/cm2 light at 5 uM relative to control by MTT assay. The note with it: HepG2, light or radiation study, read-out: Survival. The essentials: as §2

Each structure is given as a SMILES string.

As to `C=Cc1c(C)c2cc3[nH]c(c4c5nc(cc6nc(cc1[nH]2)C(C)=C6CC)C(C)=C5C(=O)C4)[C@@](C)(CCC(=O)NCC(=O)N[C@@H](CC(=O)O)C(=O)N[C@@H](CCC(=O)O)C(=O)N[C@H](C(=O)N[C@@H](CC(=O)O)C(=O)NCC(=O)N[C@@H](CO)C(=O)NCC(=O)N[C@@H](CCCCNC(=O)CCCN(C)c1ccc(/N=N/c2ccc4nc5ccc(N(CC)CC)cc5[n+](-c5ccccc5)c4c2)cc1)C(=O)O)C(C)C)C3(C)C`, the viability at 1 µM amounted to 106% in the assay with HepG2 [1], 90% with HepG2 [4], 6% with HepG2 [10] and 58% with HepG2 [11]. The viability at 30 µM in the assay on HepG2 [2] amounted to 4%; with HepG2 [8], 7%; in the assay on HepG2 [14], 117%; with HepG2 [15] it was 41%. Besides, the viability at 15 µM was 108% in the assay on HepG2 [3], 56% in the assay with HepG2 [5], 5% in the assay on HepG2 [6] and 11% with HepG2 [12]. Also, the viability at 5 µM in the assay on HepG2 [7] came to 105%; with HepG2 [9] it was 4%; with HepG2 [13] it was 86%; in the assay on HepG2 [16], 20%.
